Most compounds without a hit are left out; they make up all but 5.7% or so of the library.
Beta cell apopt – inhibitors of cytokine-induced beta cell apoptosis, primary screen, luminescence. INS-1E cytokine-induced death, ATP luminescence, 48 h; percent of positive-control rescue, neutral wells zero. protection from apoptosis, % (no concentration beside the values). 300,000 tested, 0.8% active;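 active = Every replicate reaches about 75%, or at least half do and their mean reaches it too, limit read from the data; inconclusive = At least half of replicates reach the limit but their mean does not; inactive = Under half of replicates reach the limit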;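 also: 0% = cytokine-treated negative control wells and 100% = positive control rescue; higher means more ATP so stronger rescue from cytokine killing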
Calb FLC – C. albicans growth inhibition with fluconazole, primary screen, CaCi-2 strain, Alamar Blue fluorescence; growth inhibition, % (no concentration beside the values); C. albicans CaCi-2 (fluconazole-resistant clinical isolate) + fluconazole, 48 h; 300,000 tested, 0.57% active; AID 1979, 2009;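 active = growth inhibition above about 58% in most replicates, limit read from the data, passing the limit was not always enough; inconclusive = exactly half the replicates above a set limit; inactive = most replicates below a set limit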;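 also: all wells also contain fluconazole at 8 µg/ml as a sub-toxic cotreatment; 0% = median of DMSO wells and 100% = median of geldanamycin control wells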
SKKanGAS inh – S. pyogenes SKKanGAS growth inhibitors in kanamycin, primary screen, streptokinase expression inhibitor project, SKKanGAS strain, BacTiter-Glo luminescence; 6 h; inhibition, % at 7.5 µM; 300,000 tested, 1.3% active; AID 1662, 2009;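 active = mean replicate score, as percent of positive control median, at least 50; inconclusive = mean below 50 but one replicate at or above 50; inactive = mean and every replicate below 50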;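 also: strain carries kanamycin resistance gene driven by streptokinase promoter and grows in 40 µg/ml kanamycin; loss of luminescence reflects streptokinase promoter inhibition or plain growth inhibition; 0% = median of DMSO wells and 100% = positive control at its reference dose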
T cruzi inh – inhibitors of intracellular T. cruzi growth, primary screen, luminescence, NIH3T3 host cells | AID 1885, 2009 | 300,000 tested, 1.4% active | T. cruzi beta-gal in NIH3T3, 90 h | inhibition, % (test concentration not listed);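 active = mean inhibition across valid replicates above about 55%, limit read from the data; inconclusive = mean below that limit but half or more replicates reach it; inactive = mean below it, under half of replicates reach it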;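 also: signal also drops with host cell toxicity which is not excluded here; 0% = plate median of DMSO wells and 100% = zero luminescence signal; higher percent means less beta-gal luminescence so fewer parasites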
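System – NIH/3T3 host cells with β-galactosidase reporter T. cruzi · Doses – single 50 nL compound addition per well in DMSO · Reagent – 5000 T. cruzi trypomastigotes/well · Medium – Low-serum DMEM with 2% FBS · Timing – ≥90 h infection period, 3 h prior cell attachment · Evaluation – parasite load inhibition, % · Technique – GalScreen luminescence, 60 min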
CSC inhib – cancer stem cell viability inhibitors, primary screen, luminescence. cancer stem cell-like cells viability. inhibition, % at 7.5 µM. 300,000 tested, 1.1% active; in the data active = inhibition above about 75%; inconclusive = no clear call, values can overlap the other calls; tested in HMLE shEcad cells
Mdm2 MdmX PPI – inhibitors of human Mdm2-MdmX association, primary screen, cell-based, luminescence, split luciferase, SaOS-2, uHTS. inhibition, % at 8 µM. Protein Mdm4 (Homo sapiens) + E3 ubiquitin-protein ligase Mdm2 (Homo sapiens), …. 330,000 tested, 3% active. SaOS-2 split-luciferase Mdm2/MdmX complementation;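 active = inhibition of at least 50% at 8 µM in the primary screen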
Target sequence (O15151 whole entry, looked up): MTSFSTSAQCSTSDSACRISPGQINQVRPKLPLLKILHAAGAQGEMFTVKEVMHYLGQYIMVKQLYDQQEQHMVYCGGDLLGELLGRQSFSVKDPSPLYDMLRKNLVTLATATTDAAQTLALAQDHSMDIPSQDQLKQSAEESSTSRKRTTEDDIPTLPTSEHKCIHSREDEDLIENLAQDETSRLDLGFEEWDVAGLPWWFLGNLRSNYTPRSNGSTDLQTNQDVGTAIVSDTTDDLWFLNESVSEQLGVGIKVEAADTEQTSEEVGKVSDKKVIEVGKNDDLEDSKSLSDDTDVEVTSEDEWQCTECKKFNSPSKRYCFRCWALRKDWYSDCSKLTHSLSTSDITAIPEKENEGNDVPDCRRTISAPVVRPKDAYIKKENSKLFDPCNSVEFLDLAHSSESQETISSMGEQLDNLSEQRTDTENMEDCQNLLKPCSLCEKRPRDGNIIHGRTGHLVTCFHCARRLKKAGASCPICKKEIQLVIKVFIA
Target sequence (Q00987 whole entry, looked up): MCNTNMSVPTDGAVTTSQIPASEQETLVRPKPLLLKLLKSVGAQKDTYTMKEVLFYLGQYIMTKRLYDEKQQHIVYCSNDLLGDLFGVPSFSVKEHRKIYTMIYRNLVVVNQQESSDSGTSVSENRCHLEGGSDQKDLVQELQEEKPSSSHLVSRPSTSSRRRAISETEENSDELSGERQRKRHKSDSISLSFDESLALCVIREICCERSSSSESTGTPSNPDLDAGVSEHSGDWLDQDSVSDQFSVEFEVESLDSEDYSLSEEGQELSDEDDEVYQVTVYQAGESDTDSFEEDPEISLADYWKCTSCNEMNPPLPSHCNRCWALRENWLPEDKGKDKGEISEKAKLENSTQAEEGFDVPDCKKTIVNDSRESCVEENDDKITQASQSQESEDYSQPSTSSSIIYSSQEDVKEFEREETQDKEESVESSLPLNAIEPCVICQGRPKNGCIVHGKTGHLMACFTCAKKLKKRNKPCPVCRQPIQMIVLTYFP
Mdm2-MdmX conf – Mdm2-MdmX complex disruptors, retested hits, confirmation, luminescence, single concentration | shares compounds with Mdm2 MdmX PPI | Mdm2-MdmX binding, luminescent assay | inhibition, % at 8 µM | 10,000 tested, 55% active | AID 489028, 2010; in the data active = inhibition above about 40%
Full FLuc ctr – full-length luciferase signal inhibition, confirmation, counter-screen for Mdm2/MdmX interaction inhibitor project, cell-based, single concentration, SaOS-2. SaOS-2 full-length luciferase counterscreen, luminescence. AID 504607, 2011. 6,200 tested, 77% active. inhibition, % at 8 µM. shares compounds with Mdm2 MdmX PPI;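 active = mean inhibition at 8 µM reaching about 37%, which flags the compound as non-specific, limit read from the data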;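 also: p53-null SaOS-2 cells with luciferase driven by a doxycycline-inducible promoter; compound on cells about two nights before reading with doxycycline added after day one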
An asterisk follows results filed as active; ? = inconclusive; · = not tested or not shown.

SMILES | Beta cell apopt | Calb FLC | SKKanGAS inh | T cruzi inh | CSC inhib | Mdm2 MdmX PPI | Mdm2-MdmX conf | Full FLuc ctr
O=C(O)/C=C/S(=O)(=O)c1ccc2ccccc2c1 | -16.3 | -0.4 | -6.6 | -8.2 | -8.4 | -7.1 | · | ·
CNC(=O)CCC(=O)Nc1ccc(C)cc1 | 0.1 | -4.9 | -13.8 | -21.1 | -1.3 | 7.8 | · | ·
CCOC(=O)c1ccc(NC(=O)c2cccc(S(=O)(=O)N3c4ccccc4CC3C)c2)s1 (stereo not drawn) | 35.9 | ? | 36.3 | 50.1 | 47.1 | 56.6* | 32.9 | ·
CCN(CC)S(=O)(=O)c1ccc(N(C)C)c(NC(=O)CSCc2c(C)noc2C)c1 | -0.9 | 10.6 | -6.9 | 3.2 | 3.8 | 26.2 | · | ·
CC1(C)CC(=O)c2sc(NC(=O)CCS(=O)(=O)c3ccccc3)nc2C1 | -25.1 | 18.4 | -1.9 | -10.3 | 27.5 | 71.4* | 25.8 | ·
COc1ccc(-c2cc(C(F)(F)F)nc(N3CCCCCC3)n2)cc1 | · | -10.1 | ? | 8.7 | 32.9 | -9.3 | · | ·
CCCn1c(CN2CCN(C(=O)OCC)CC2)nc2cc([N+](=O)[O-])ccc21 | 6.2 | -0.4 | 8.4 | -10.0 | -8.0 | 7.1 | · | ·
Cc1cccc(C(=O)Nc2ccc(C(=O)/C=C/c3ccncc3)cc2)c1 | 14.6 | -4.1 | 2.2 | 25.0 | 30.0 | 96.5* | 10.8 | ·
CCN1CCN(Cc2ccc(NC(=O)c3cc(NC(=O)C4=NN(c5ccccc5)C(=O)C4)cc(OC)c3)cc2C(F)(F)F)CC1 | -8.1 | 15.0 | 3.1 | -6.4 | 8.5 | -36.8 | · | ·
COc1ccc(Nc2oc(COc3ccc(Cl)cc3)nc2C#N)cc1 | 2.9 | -7.7 | 11.6 | 37.6 | 28.9 | 61.4* | 43.8* | 76.8*
NC(=O)Cn1nc2sc3ccccc3n2c(=O)c1=O | 1.1 | -4.4 | 3.1 | -3.5 | -8.3 | -6.1 | · | ·
CC(OC(=O)c1cccnc1Cl)C(=O)NCc1ccccc1 (stereo not drawn) | -2.9 | · | · | · | · | -13.8 | · | ·
COc1cccc(CN(C(=O)c2ccccc2Cl)C2CCS(=O)(=O)C2)c1 (stereo not drawn) | -5.6 | -7.6 | 1.5 | 0.3 | -4.0 | -5.7 | · | ·
COC(=O)c1ccc(C(=O)NC2CCCc3c2cnn3-c2ccc(C)c(C)c2)cc1 (stereo not drawn) | 12.3 | -2.4 | 10.8 | 20.1 | -22.6 | 59.9* | 72.3* | 59.1*
CCOC(=O)c1[nH]c(C)c(C(=O)N2CCc3ccccc32)c1C | 18.7 | -1.4 | -15.9 | 9.0 | 46.7 | 63.0* | 57.2* | 81.8*
Cc1ccc(OCc2nnc(SCC(=O)Nc3nccs3)n2-c2ccccc2)cc1C | 2.9 | -12.5 | -3.7 | 8.9 | -12.6 | 54.8* | 25.0 | ·
NS(=O)(=O)c1ccc(N/N=C/c2cn(-c3ccccc3)nc2-c2ccccc2)c([N+](=O)[O-])c1 | 91.1* | -7.3 | 10.5 | 39.5 | 139.9* | 84.0* | 14.1 | ·
COc1ccc2nc(NC(=O)c3sc4nc(C)cc(C)c4c3N)sc2c1 | 5.6 | -1.3 | 14.1 | 47.7 | · | 47.1 | · | ·
COc1ccc(N=c2oc3c(OC)cccc3cc2C(=O)NCc2ccco2)c(OC)c1 | 29.4 | 12.3 | 8.4 | 24.2 | 29.4 | 67.6* | -10.3 | ·
CC(=O)NCC1CCCN(Cc2cn(-c3ccccc3)nc2-c2ccc3c(c2)OCO3)C1 (stereo not drawn) | -0.5 | 10.8 | 1.8 | 4.7 | -3.1 | 10.7 | · | ·
O=C(O)c1ccccc1C(=O)Nc1ccc(Nc2ccc([N+](=O)[O-])cc2[N+](=O)[O-])cc1 | 0.8 | 2.5 | 4.3 | 14.8 | -11.2 | 19.7 | · | ·
CCOC(=O)c1nnn2c1nc(SCC(C)=O)c1ccccc12 | 6.6 | 1.9 | -6.8 | -6.5 | -10.3 | -14.5 | · | ·
CCN(CC)CCN(C(=O)c1cc2ccccc2cc1OC)c1nc2ccc(OC)cc2s1 | 6.3 | 80.5* | -5.2 | 36.7 | 33.6 | 51.3* | 25.2 | ·
CC1(C)CC(=O)C=C(NC2=CC3OC(c4ccccc4)OCC3OC2=O)C1 (stereo not drawn) | -39.8 | -9.0 | -2.3 | -49.6 | 14.4 | 70.4* | 34.1 | 53.5*
COc1cc(C(=O)NCC(=O)N/N=C/c2cccnc2)cc(OC)c1OC | -5.9 | 3.8 | -4.0 | -0.1 | -17.4 | 7.4 | · | ·
SMILES | Beta cell apopt | Calb FLC | SKKanGAS inh | T cruzi inh | CSC inhib | Mdm2 MdmX PPI | Mdm2-MdmX conf | Full FLuc ctr
CC(C)=CCC/C(C)=C/CCC(C)NCCN1CCNCC1 (stereo not drawn) | 6.8 | -9.8 | -8.8 | 19.9 | 53.0 | 26.7 | · | ·
CCn1c2ccccc2c2nc3ccccc3nc21 | 8.2 | ? | 10.0 | 5.7 | -1.1 | -11.7 | · | ·
COc1ccc(N=c2oc3ccc(OC)cc3cc2-c2nc3ccccc3[nH]2)cc1 | 44.0 | 0.1 | 1.9 | 6.5 | 18.0 | 92.7* | -144.6 | ·
COc1ccc(Nc2nc(N3CCOCC3)nc(N3CCOCC3)n2)cc1Cl | · | -5.7 | 3.7 | 30.3 | 4.1 | 61.1* | 22.1 | ·
O=C(CCNC(=O)c1ccccc1Cl)NCCc1ccc(C(F)(F)F)cc1 | -3.1 | -2.8 | -2.4 | -7.3 | -3.1 | 12.2 | · | ·
O=C(Nc1ccc(F)cc1F)c1cc(-c2ccc3c(c2)OCO3)on1 | 1.0 | -5.8 | -0.3 | 3.7 | 4.5 | -11.8 | · | ·
COc1ccc(OC)c(-c2nc(C(=O)NCCCN3CCOCC3)cc3c2[nH]c2ccccc23)c1 | -0.5 | 6.8 | 0.1 | 24.0 | 0.9 | 17.8 | · | ·
COc1ccccc1NS(=O)(=O)c1cc(NC(=O)c2sc3cc(Cl)ccc3c2Cl)ccc1C | -3.0 | -20.3 | 14.7 | 17.0 | -5.7 | 52.6* | 33.2 | 103.5*
CCCC[n+]1ccn(-c2nc3c([N+](=O)[O-])cccc3n2C)c1 | · | 3.7 | 5.6 | 2.9 | · | -50.4 | · | ·
Cc1sc(NC(=O)c2ccco2)c(C(c2ccc(F)cc2)N2CCN(C)CC2)c1C (stereo not drawn) | -5.2 | 6.8 | 3.2 | 8.4 | -1.0 | 53.5* | 36.0 | 73.7*
C/C(=N\NC(=O)c1cc(C2CC2)nc2ccccc12)c1ccc(O)cc1O | 94.8* | 101.5* | 4.5 | 9.4 | -12.5 | 75.1* | 78.3* | 37.8*
O=C(CCSc1nc2ccccc2s1)N/N=C/c1c(O)ccc2ccccc12 | 84.6* | -15.6 | 4.7 | 46.0 | 79.7* | 82.4* | 82.2* | 31.6
C[C@H]1CN([C@@H](C)CO)C(=O)Cc2cc(NC(=O)CCC(F)(F)F)ccc2O[C@H]1CN(C)S(=O)(=O)c1ccc(Cl)cc1 | · | · | · | · | · | 55.4* | 49.6* | 64.6*
COCc1nnc(NC(=O)C2CC(=O)N(C3CCCC3)C2)s1 (stereo not drawn) | -6.9 | -15.7 | -1.6 | 7.4 | -13.0 | -20.2 | · | ·
CCN1C(=S)N[C@@H](CCc2ccccc2)C(C(=O)OC)=C1C | -3.2 | 0.5 | -1.5 | -14.7 | 6.2 | -4.0 | · | ·

High-throughput results as filed in PubChem BioAssay.
